Screening data deposited in PubChem by several laboratories.
NTR1 ag: agonists of human NTR1, primary screen, imaging, U2OS cells, beta-arrestin-GFP, high content; activation, % at 20 µM; 330,000 tested, 0.17% active; NTR1-U2OS beta-arrestin-GFP spot imaging, agonist mode; AID 493036, 2011; Neurotensin receptor type 1 (Homo sapiens), P30989;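 active = activation at or above 40% of the spot to cytoplasm intensity ratio, with at least 20 cells analyzed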
APJ antagonist: antagonists of human apelin receptor APJ, primary screen, CHO-K1 cells, beta-arrestin complementation, luminescence; P35414; inhibition, % at 20 µM; 330,000 tested, 0.32% active;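 active = inhibition above about 40% at 20 µM, limit read from the data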;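 also: cells challenged with 10 nM apelin-13 agonist together with compound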
CXCR6 inh: CXCR6 receptor inhibitors, primary screen, cell-based, beta-arrestin, luminescence, CHO-K1 PathHunter, 1536-well | C-X-C chemokine receptor type 6 (Homo sapiens), O00574 | inhibition, % at 20 µM | 360,000 tested, 0.36% active | AID 602244, 2012; in the data active = inhibition above about 34%, passing the limit was not always enough;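 also: antagonist mode with CXCL16 agonist at 10 nM final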
m5-HT2A agonist: mouse Htr2a agonists via beta-arrestin recruitment, primary screen, cell-based, luminescence; 5-hydroxytryptamine receptor 2A (Mus musculus), P35363; CHO-K1 mHTR2A beta-arrestin complementation; percent of 30 µM serotonin response; activation, % at 7.6 µM; 360,000 tested, 0.66% active;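 active = activation above a run cutoff, the mean activation of all tested compounds plus 3 SD, cut at about 14% in these data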
APJ agonist: agonists of human apelin receptor APJ, primary screen, CHO-K1 cells, PathHunter beta-arrestin, luminescence; 330,000 tested, 0.11% active; activation, % at 20 µM; P35414; 0% DMSO wells, 100% apelin;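 active = activation more than six SD over the plate average, tested at 20 µM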
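Assay system – PathHunter CHO-K1 APJ (AGTRL-1) beta-arrestin reporter cells · Compound – one dose, 20 µM compound, 1% DMSO · Timing – compound 90 min 25 °C, reagent 1 h · Measured by – luminescence from split beta-galactosidase complementation, Galacton Star/Emerald II substrate · Measure – beta-arrestin recruitment to APJ as agonist activity, luminescent signal · Benchmarks – DMSO vs Apelin-13 10 nM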
CCR6 antagonist: CCR6 receptor antagonists, primary screen, cell-based, CHO-K1, luminescence, beta-arrestin, uHTS; C-C chemokine receptor type 6 (Homo sapiens), P51684; CHO-K1 CCR6 PathHunter beta-arrestin, CCL20-stimulated; inhibition, % at 20 µM; 340,000 tested, 0.49% active; AID 493098, 2011;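 active = compounds whose inhibition of the agonist-driven luminescence signal at 20 µM reaches about 50%, limit read from the data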;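 also: cells stimulated with CCL20 at 14 nM final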
Target sequence (P51684 whole entry, looked up): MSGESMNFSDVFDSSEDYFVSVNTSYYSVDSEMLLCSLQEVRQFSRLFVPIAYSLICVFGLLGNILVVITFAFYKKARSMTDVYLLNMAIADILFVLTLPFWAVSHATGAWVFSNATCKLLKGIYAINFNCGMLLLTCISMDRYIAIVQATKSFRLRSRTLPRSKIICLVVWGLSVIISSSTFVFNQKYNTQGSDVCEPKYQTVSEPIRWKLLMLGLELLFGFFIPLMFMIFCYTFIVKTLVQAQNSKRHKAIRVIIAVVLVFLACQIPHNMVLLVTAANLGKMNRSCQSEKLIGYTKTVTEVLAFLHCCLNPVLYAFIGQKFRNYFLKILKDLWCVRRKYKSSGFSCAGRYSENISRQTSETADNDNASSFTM
Numbers stand for hits; - = inactive; . = no result shown. Only some compounds are listed: those with a hit (about 1.5% of all), similar ones and a draw of the others.

SMILES	NTR1 ag	APJ antagonist	CXCR6 inh	m5-HT2A agonist	APJ agonist	CCR6 antagonist
CCN(C(=O)CSc1nnc(-c2cccc(F)c2)n1N)c1c(N)n(Cc2ccccc2)c(=O)[nH]c1=O	.	.	-	-	.	-
O=C(c1ccco1)N1CCN(C(=S)Nc2ccccc2Cl)CC1	-	-	-	15	-	-
CC(=O)Nc1ccc(NCCc2cccs2)cc1	.	.	-	-	.	.
COc1ccc(-c2sc(Nc3ccccc3)n[n+]2-c2ccccc2)cc1Br	-	-	-	-	-	-
COc1ccccc1N1C(=O)C=C(Sc2nc(C)cc(C)n2)C1=O	-	-	-	-	-	94
CC(C)(C)C(=O)NC(=S)NNC(=O)C(c1ccccc1)c1ccccc1	-	-	72.1	-	-	79.0
COc1cc2c3nnc(-c4ccc(F)cc4)c-3cn(Cc3cccc(C)c3)c2cc1OC	124	-	-	-	-	-
CC(NC(C(=O)c1ccccc1)c1ccccc1)c1ccccc1 (centres undefined)	.	.	37	-	.	78
COc1ccc(S(=O)(=O)N2CCN(C(=O)NCc3ccc(OC)c(OC)c3)CC2)cc1	-	-	-	-	-	-
CN(CC(=O)Nc1ccccc1Br)C(=O)c1cccn1C	-	-	-	-	-	-
CC(=O)c1cccc(NC(=O)c2c(F)c(F)c(F)c(F)c2F)c1	-	-	-	-	-	-
Cc1ccc(-c2nn3c(-c4ccco4)nnc3c3ccccc23)cc1S(=O)(=O)NCC1CCCO1 (centres undefined)	-	-	-	-	-	50.9
Cc1ccc(S(=O)(=O)NCC(=O)N(CC2CCCO2)C(C(=O)NC2CCCCC2)C(C)C)cc1 (centres undefined)	-	-	-	-	-	-
COc1ccc(/C=C/C2=NNC(=O)CC2)cc1	-	-	-	-	-	76.6
O=C(NN1C(=O)/C(=C/c2cccc(O)c2)SC1=S)c1ccccc1O	-	-	-	-	-	-
CN(C)c1nc(N/N=C/c2ccccc2O)nc(Nc2ccc(F)cc2)n1	-	-	68.0	-	-	70.7
O=C(Oc1coc(CSc2ncccn2)cc1=O)c1cccc([N+](=O)[O-])c1	-	-	-	-	-	-
CCOc1ccc(N=C2C(=O)N(CN3CCOCC3)c3ccccc32)cc1	-	-	-	-	-	59
COc1ccc2c(Cl)c(C(=O)N/N=C3\CCCC(=O)C3)sc2c1	-	-	-	-	-	-
COC(=O)c1[nH]c2cc(OC)c(OC)cc2c1/C=N/Nc1ccccc1	-	-	-	-	-	-
C=CC(=O)N1C/C(=C/c2ccccc2)C(=O)/C(=C\c2ccccc2)C1	.	.	38	-	.	64
Oc1c(Cl)cc(Cl)cc1/C=N/Nc1ncc(Br)cn1	-	-	62	-	-	74
O=C(C(Cc1ccccc1)N1C(=O)C2C3C=CC(C3)C2C1=O)N1CCCCC1 (centres undefined)	-	-	-	-	-	108.1
CCOc1ccc(N=Nc2ccc(O)c3ncccc23)cc1	-	-	-	-	-	-
Cc1c(N=C2C=CC(=O)c3ccccc32)c(=O)n(-c2ccccc2)n1C	.	.	-	-	.	75.1
SMILES	NTR1 ag	APJ antagonist	CXCR6 inh	m5-HT2A agonist	APJ agonist	CCR6 antagonist
CCOC(=O)c1sc2nc(C)nc(NC3CCC(O)CC3)c2c1C (centres undefined)	-	-	-	-	-	-
O=C(O)c1ccc(-c2ccc(/C=N/Nc3ccc([N+](=O)[O-])cc3)o2)cc1	-	-	-	-	-	-
C/C(=N\Nc1ncnc2sc(C)c(C)c12)c1ccccn1	-	47	-	-	-	-
C=CCN1C=C/C(=C\C=C(C#N)C#N)c2ccccc21	-	70	46	-	-	74
CC(C)(C)c1csc(NC(=O)c2ccccc2O)n1	-	-	-	-	-	-
CC(C)(Oc1ccc(F)cc1)C(=O)OCC(=O)c1ccc(S(C)(=O)=O)cc1	-	-	-	-	-	52
Cc1ccc(C2C3CSCC=C3C(C#N)=C(N)C2(C#N)C#N)cc1 (centres undefined)	-	-	-	-	-	52
CCC(C)C(CO)NCCCn1cnc2c(OCc3ccccc3)ncnc21 (centres undefined)	.	.	-	-	.	.
CCN1/C(=C/C(C)=C/c2sc3ccccc3[n+]2CC)Sc2ccccc21	-	56	57	-	-	62
O=C(ONc1ccc(N=NC(=O)c2ccccc2O)cc1)c1ccccc1	-	-	-	-	-	56
N#CCC(=O)Nc1ccc(C(=O)OCC(=O)Nc2ccc3ccccc3c2)cc1	-	-	-	-	-	-
Cc1cc(C)n(-c2ccc(NC(=O)C3CCN(Cc4ccccn4)CC3)cc2)n1	-	-	-	-	-	-
O=[N+]([O-])c1ccc2[nH]c(O)c(N=NC(=S)Nc3cccnc3)c2c1	-	-	42	-	-	70
C/C(=N\NC(=S)NCc1ccccc1)c1ccccc1	-	-	-	-	-	-
Cn1cnc([N+](=O)[O-])c1S(=O)(=O)Oc1ccc(Cl)cc1	.	.	52	-	.	60
O=S(=O)(NCc1nnnn1-c1ccc(F)cc1)c1ccc(F)cc1	.	.	-	-	.	.
CSCCC(NC(=O)c1ccccc1Cl)C(=O)N(C)CC(=O)Nc1ccc(N2CCOCC2)cc1 (centres undefined)	-	-	-	-	-	-
COC(=O)c1ccc(NC(=O)C2CCCN(S(=O)(=O)c3cnc[nH]3)C2)cc1 (centres undefined)	-	-	-	17	-	-
COc1ccc(N2C(=O)C3CC(C)=C(C)CC3C2=O)c(OC)c1 (centres undefined)	-	-	-	-	-	-
O=C(O)c1ccccc1NS(=O)(=O)c1ccc(N/N=C/c2ccc(O)c(O)c2)c([N+](=O)[O-])c1	.	.	-	-	.	50.0
O=C(O)C(Oc1ccc(Cl)cc1)c1ccc(Cl)cc1 (centres undefined)	.	.	-	-	.	-
NC(c1ccccc1)c1csc(Nc2ccc(S(N)(=O)=O)cc2)n1 (centres undefined)	.	.	-	-	.	.
CCCCNC(=S)NNC(=O)c1cc(-c2cccnc2)nc2ccccc12	-	-	-	-	-	54
O=C(/C=C/c1ccccn1)c1cc(Br)ccc1O	-	-	-	-	-	59
COc1ccc(C(=O)CC(=O)C(=O)Nc2ccc(OC)c(Cl)c2)cc1	-	-	-	-	-	-
CCCCCCCCCCCCCCCC(O)C[N+](C)(C)CCO (centres undefined)	.	.	-	-	.	-
